Most compounds without a hit are left out; they make up all but 1.6% or so of the library.
FLuc stim CS – affects firefly luciferase, flagging false hits in luciferase stimulation screens; P08659; ATPlite luciferase biochemical, luminescence, 10 min; 0 = ATP-free wells, 1 = DMSO control; activation factor at 10 µM; 200,000 tested, under 10 active;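 active = luciferase activation factor, scaled between plate controls, of at least 2 with compound at 10 µM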
Target sequence (P08659 whole entry, looked up): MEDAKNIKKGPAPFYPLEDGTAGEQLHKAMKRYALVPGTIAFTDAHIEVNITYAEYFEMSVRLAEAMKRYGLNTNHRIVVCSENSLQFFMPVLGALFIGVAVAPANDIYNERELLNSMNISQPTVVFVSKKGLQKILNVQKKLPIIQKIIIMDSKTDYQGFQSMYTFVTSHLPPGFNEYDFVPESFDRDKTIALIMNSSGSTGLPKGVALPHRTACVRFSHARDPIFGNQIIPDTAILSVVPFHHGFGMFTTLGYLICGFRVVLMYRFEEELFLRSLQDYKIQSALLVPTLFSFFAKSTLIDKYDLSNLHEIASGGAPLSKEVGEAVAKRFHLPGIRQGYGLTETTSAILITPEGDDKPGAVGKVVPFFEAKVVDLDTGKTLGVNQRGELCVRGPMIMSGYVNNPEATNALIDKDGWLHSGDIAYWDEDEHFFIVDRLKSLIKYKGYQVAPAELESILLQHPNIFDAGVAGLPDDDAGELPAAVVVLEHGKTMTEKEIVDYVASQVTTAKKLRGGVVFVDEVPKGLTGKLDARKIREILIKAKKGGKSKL
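Assay system – cell-free luciferase reagent · Medium – PBS-based ATP solution · Dosing – test compounds dosed from 2 mM stocks in 100% DMSO · Timing – 10 min, room temperature · Technique – light output (luminescence) · Measure – luminescence gain marking luciferase activators · Controls – No-ATP low control, compound-free enzyme-plus-ATP high control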
PPC-1+TRAIL kill – kills PPC-1 cancer cells in the presence of TRAIL. cell killing (% activity), % at 4 µM or 5 µM. 220,000 tested, 0.41% active. PPC-1 cells + TRAIL, ATPLite viability luminescence;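 active = cell killing above 50% in the first pass at 4 µM, then a duplicate retest at 5 µM averaging 50% or more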
FLuc inhib CS – counter-screen for luciferase assay inhibitors: firefly luciferase inhibition | P08659 | ATPLite firefly luciferase biochemical luminescence, 10 min | inhibition, % at 10 µM | 200,000 tested, 1.5% active | AID 1006;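 active = inhibition above about 50% when tested at 10 µM, limit read from the data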
TRAIL sens C8 – caspase-8 TRAIL sensitization; NB7+C8 cells + TRAIL, ATPlite viability luminescence; inhibition (viability loss, TRAIL sensitization), % at 10 µM; 360,000 tested, 1% active;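 active = compounds causing at least 50% loss of cell viability in the single-dose screen, relative to plate controls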
Platelet DG rel – modulates dense granule release in human platelets. human platelet-rich plasma, SFLLRN dense granule ATP release, luminescence. inhibition, %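 (compounds screened at 7.5 µM in platelet-rich plasma)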. 300,000 tested, 0.22% active. AID 1663;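 active = mean replicate score, as percent of positive control, at or above 50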
Hits are given with their value; . = inactive; / = no result given; ! = a repeat was not active.

SMILES	FLuc stim CS	PPC-1+TRAIL kill	FLuc inhib CS	TRAIL sens C8	Platelet DG rel
O=C1c2ccccc2S(=O)(=O)c2cc(N3CCOCC3)ccc21	/	/	/	66.4	.
Nc1ccc2oc(-c3cccc(Br)c3)nc2c1	.	.	.	.	.
COc1ccc(C2=NN(C(=O)CSC3=NN4CCCC(=O)N=C4S3)C(c3cccc(OC)c3OC)C2)cc1 (stereo not drawn)	.	.	.	.	74
COc1ccc(C(=O)/C=C2\C(=O)Nc3ccc(Br)cc32)cc1	/	/	/	59	/
COC(=O)C1(C(=O)OC)c2ncccc2N(S(=O)(=O)c2ccc(C)cc2)C1CC(=O)c1ccccc1 (stereo not drawn)	/	/	/	.	/
CC(C)(C)c1ccc(-c2noc(CCC(N)=O)n2)cc1	.	.	.	.	.
COc1ccc(OC)c(C(=O)Cn2nnc3ccccc3c2=O)c1	.	.	.	.	.
Cc1ccc(NC(=O)c2cc3ccccc3oc2=O)cc1S(=O)(=O)N(C)C	.	.	87	56	.
COc1cccc(C(=O)Nc2nnc(SCC(=O)Nc3ccc(NC(C)=O)cc3)s2)c1	/	/	/	68	.
O=C1CC(c2ccccc2)Cc2nc(N3CCc4ccccc43)ncc21 (stereo not drawn)	/	/	/	.	.
COC(=O)c1cc(CSc2nc3ccccc3[nH]2)oc1C	.	.	53.1	.	.
C[C@H](NC(=O)C1CCN(S(=O)(=O)c2ccccc2)CC1)C(=O)NCc1ccncc1	/	/	/	.	/
CCC(c1nnnn1-c1ccc2c(c1)OCCO2)N1CCN(c2cc(C)ccc2C)CC1 (stereo not drawn)	/	/	/	.	/
CCc1ccc2nc(N(CCCN(C)C)C(=O)c3ccc(C(=O)c4ccccc4)cc3)sc2c1	/	/	/	62.3	.
CC(C)(CNC(=O)c1ccc([N+](=O)[O-])c(Cl)c1)CNC(=O)c1ccc([N+](=O)[O-])c(Cl)c1	.	.	.	53	.
Cc1nn(-c2ccccn2)c2c1-c1nc(N3CCOCC3)ncc1CC2	.	.	.	.	.
CC(Cl)C(=O)N1c2ccccc2CCc2ccccc21 (stereo not drawn)	/	/	/	.	.
Oc1ccccc1C=Nc1ccccc1-c1nc2ccccc2[nH]1	.	.	.	52	.
CN(Cc1cnc2nc(N)nc(N)c2n1)c1ccc(C(=O)N[C@@H](CCC(=O)O)C(=O)O)cc1	/	/	/	85!	.
CCOC(=O)C1(C)CCCN1C(=O)c1cccc2ccccc12 (stereo not drawn)	/	/	/	.	/
COCCNC(=O)C1(C)CCN(Cc2noc(-c3c(C)noc3C)n2)C1 (stereo not drawn)	/	/	/	.	/
O=c1c2c(nc3cc(-c4ccccc4Cl)[nH]n13)CCS2	.	.	74	.	.
N#C/C(=N\Nc1cccc(F)c1)C(=N)N1CCCCCC1	.	.	62	.	.
Cc1noc(NS(=O)(=O)c2ccc(N/C=C\C(=O)c3cccs3)cc2)c1C	.	.	.	.	.
COCCNC(=O)c1c[nH]c2ccc(S(=O)(=O)N3CCc4ccccc43)cc2c1=O	.	.	.	71	.
SMILES	FLuc stim CS	PPC-1+TRAIL kill	FLuc inhib CS	TRAIL sens C8	Platelet DG rel
CC(/C=N/NC(=O)c1ccncc1)=C\c1ccccc1	.	.	61	.	.
CCN1CCN(c2ccc(S(=O)(=O)N3CCCCC3)cc2NC(=O)c2ccccc2)CC1	/	/	/	.	.
Cc1ccc(CSc2nnc(SCC(=O)N/N=C/C=C/c3ccco3)s2)cc1	.	.	.	.	.
CCc1nc2c(OCC(=O)C(C)(C)C)cccn2c1N(C)C(=O)C(C)C	/	/	/	.	/
Cc1nc2nc(-c3ccccc3)cc(=O)n2[nH]1	.	.	56	.	.
Cc1ccc(S(=O)(=O)N2C[C@H]3N(C(=O)OC(C)C)N(C(=O)OC(C)C)C[C@H](OC(=O)NCc4ccco4)[C@@]3(O)C2)cc1	/	/	/	.	/
CCN1CCN(c2ccc(S(=O)(=O)N3CCCCC3)cc2NC(=O)c2ccc([N+](=O)[O-])s2)CC1	/	/	/	53.1	.
O=C(NCc1ccc(C(F)(F)F)cc1)c1ccc(-c2cccnc2)c2ccoc12	/	/	/	.	/
C1C2CC3C1C3C2=NN=C1C2CC3C(C2)C13	/	/	/	.	/
O=C(NCCc1ccccc1)c1cccnc1	.	.	.	.	.
CCCCn1nnnc1C(c1cc2ccccc2o1)N1CCN(c2ncccc2C#N)CC1 (stereo not drawn)	/	/	/	.	/
Cc1cc(NC(=O)C2CCCC2)nc2c1c(=O)oc1ccccc12	.	.	.	70.6	.
O=C1c2ccccc2-c2nc3ccccc3cc21	/	/	/	.	.
O=C(Cn1cnc([N+](=O)[O-])n1)N/N=C/c1ccc(O)cc1O	.	.	.	52	.
COc1cc(C(=O)Oc2ccccc2/C=N/NC(=O)c2ccc(C)cc2)cc(OC)c1OC	.	.	.	50	.
CNC(=O)CCc1nc(-c2ccc(C(C)(C)C)cc2)no1	.	.	58.2	.	.
CCCCCCc1cc2cc(S(=O)(=O)c3ccc(F)c(Cl)c3)c(=O)oc2cc1O	.	.	.	52	.
O=C(Nc1ccn(Cc2ccccc2)n1)c1ccc(F)cc1	.	.	50.2	.	.
O=C(CCl)N1CCN(S(=O)(=O)c2ccc3ccccc3c2)CC1	/	/	/	80.9	.
CC(C)(C)c1ccc(O)c(/C=N\O)c1	.	.	.	71.5	.
Cn1nccc1C(=O)Oc1cccc(/C=N/NC(=O)c2ccccc2O)c1	.	.	.	53	.
COc1cccc(NC(=O)CSc2nc3c(oc4ccccc43)c(=O)[nH]2)c1	.	.	60	.	.
CCOc1ccc(NC(=S)Nc2cccc3cnccc23)cc1	.	.	.	.	.
COc1ccc(NC(=O)CCN2C(=O)c3ccccc3C2=O)c(OC)c1	/	/	/	.	.
CC(=O)c1ccc(NC(=O)Nc2ccc3c(c2)nc(C)n3C)cc1	.	.	.	.	.
SMILES	FLuc stim CS	PPC-1+TRAIL kill	FLuc inhib CS	TRAIL sens C8	Platelet DG rel
COc1cc(OC)cc(C2=Cc3ccc(OC)cc3C(CC(C)=O)N2c2ccc(-c3cccs3)cc2)c1 (stereo not drawn)	/	/	/	.	/
O=C(O)c1ccc(NC2=C/C(=N/S(=O)(=O)c3ccccc3)c3ccccc3C2=O)cc1	.	.	.	.	/
Cc1cccn2cc(CNc3ccccc3)nc12	.	.	.	.	.
Cc1ccc(NC(=O)/C(C#N)=C(\N)C(Cl)(Cl)Cl)nc1	.	.	83	.	.
NC(=O)c1ccccc1NC(=O)/C=C/c1ccccc1	.	.	82.3	60.3	.
Cc1sc(N=Nc2ccc(N(C)C)cc2)[n+]([O-])c1C	/	/	/	.	/
CCc1ccc(/C=N/NC(=O)c2cc(-c3ccncc3)nc3ccccc23)s1	.	.	.	.	.
Cc1cc(C(=O)CSc2ncccn2)c(C)n1-c1cccc(F)c1	.	.	53.8	.	.
CCOc1ccc(NC(=O)c2ccccc2OCC(=O)c2ccccc2)cc1	.	.	60.9	.	.
c1ccc2c(c1)Sc1cnccc1N2CC1CO1 (stereo not drawn)	/	/	/	.	/

High-throughput results from PubChem.
